Test results published in ChEMBL document CHEMBL1137547, “Synthesis and antifungal activities of novel 2-aminotetralin derivatives” (2007).
In brackets after ≈: the same amount, converted by molar mass.

Tests used:
Assay type in all cases: functional
[1] = tested on: Fonsecaea compacta; experiment: Antifungal activity against Fonsecaea compacta
How it was run: (§1)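 NCCLS broth serial dilution in RPMI 1640 buffered with 0.165 M MOPS. Compounds were dissolved in DMSO and serially diluted in medium. Strains came from ATCC or clinical isolates. The growth MIC for filamentous fungi was read at 7 d, taken as the lowest concentration giving ≥80% turbidity inhibition versus the growth control.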

[2] = tested on: Cryptococcus neoformans; experiment: Antifungal activity against Cryptococcus neoformans after 72 hrs
How it was run: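 Cryptococcus neoformans was tested by NCCLS serial dilution in MOPS-buffered (0.165 M) RPMI 1640 at 35 °C. Compounds were dissolved in DMSO and diluted in medium. The MIC was read at 72 h as the lowest concentration giving turbidity inhibition of ≥80% relative to the growth control.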

[3] = tested on: Aspergillus fumigatus; experiment: Antifungal activity against Aspergillus fumigatus; how it was run: as §1
[4] = tested on: Candida albicans; experiment: Antifungal activity against Candida albicans after 24 hrs
How it was run: (§2)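 Candida yeasts were tested by NCCLS microdilution in RPMI 1640 buffered with 0.165 M MOPS and incubated at 35 °C. Compounds were dissolved in DMSO and serially diluted in medium. Isolates came from ATCC or the clinic. The MIC was read at 24 h as the lowest concentration achieving ≥80% growth inhibition versus the control.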

[5] = tested on: Microsporum; experiment: Antifungal activity against Microsporum gypseum
How it was run: (§3)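 Dermatophytes were tested by NCCLS serial dilution in RPMI 1640 with 0.165 M MOPS and incubated at 28 °C. Compounds were dissolved in DMSO and diluted in medium. Strains came from ATCC or clinical isolates. The MIC was read at 7 d as the lowest concentration reducing turbidity by ≥80% relative to the drug-free control.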

[6] = tested on: Candida parapsilosis; experiment: Antifungal activity against Candida parapsilosis after 24 hrs; details: Lodderomyces parapsilosis; how it was run: as §2
[7] = tested on: Trichophyton rubrum; experiment: Antifungal activity against Trichophyton rubrum; how it was run: as §3

Compound | MIC [1] | MIC [2] | MIC [3] | MIC [4] | MIC [5] | MIC [6] | MIC [7]
CCCCCCCCCCN1CCc2cc(O)c(O)cc2C1 | 16 µM (≈ 4.89 µg/mL) | 1 µM (≈ 0.305 µg/mL) | 16 µM (≈ 4.89 µg/mL) | > 64 µM | > 64 µM | 0.5 µM (≈ 0.153 µg/mL) | 1 µM (≈ 0.305 µg/mL)
Oc1cccc2c1CC(NCc1ccccc1)CC2 (stereo not given) | 32 µM (≈ 8.11 µg/mL) | > 64 µM | > 64 µM | 64 µM (≈ 16.2 µg/mL) | 32 µM (≈ 8.11 µg/mL) | > 64 µM | 0.5 µM (≈ 0.127 µg/mL)
Oc1ccc2c(c1)CC(Nc1ccc(Cl)cc1)CC2 (stereo not given) | 32 µM (≈ 8.76 µg/mL) | 16 µM (≈ 4.38 µg/mL) | 64 µM (≈ 17.5 µg/mL) | > 64 µM | 4 µM (≈ 1.1 µg/mL) | 32 µM (≈ 8.76 µg/mL) | 2 µM (≈ 0.548 µg/mL)
Oc1cccc2c1CC(Nc1ccc(Cl)cc1)CC2 (stereo not given) | 64 µM (≈ 17.5 µg/mL) | 32 µM (≈ 8.76 µg/mL) | > 64 µM | 16 µM (≈ 4.38 µg/mL) | 8 µM (≈ 2.19 µg/mL) | 32 µM (≈ 8.76 µg/mL) | 8 µM (≈ 2.19 µg/mL)
Oc1ccc2c(c1)CCC(NCc1ccccc1)C2 (stereo not given) | > 64 µM | > 64 µM | > 64 µM | 64 µM (≈ 16.2 µg/mL) | > 64 µM | > 64 µM | 8 µM (≈ 2.03 µg/mL)
CCCCCCCCNC1CCc2cccc(OC)c2C1 (stereo not given) | 8 µM (≈ 2.32 µg/mL) | 16 µM (≈ 4.63 µg/mL) | 32 µM (≈ 9.26 µg/mL) | 16 µM (≈ 4.63 µg/mL) | 8 µM (≈ 2.32 µg/mL) | 32 µM (≈ 9.26 µg/mL) | 4 µM (≈ 1.16 µg/mL)
COc1cccc2c1CC(NCc1ccccc1)CC2 (stereo not given) | > 64 µM | > 64 µM | > 64 µM | > 64 µM | 4 µM (≈ 1.07 µg/mL) | > 64 µM | 32 µM (≈ 8.56 µg/mL)
Oc1cccc2c1CCC(NCc1ccccc1)C2 (stereo not given) | > 64 µM | > 64 µM | > 64 µM | 64 µM (≈ 16.2 µg/mL) | > 64 µM | > 64 µM | 0.125 µM (≈ 0.0317 µg/mL)
COc1ccc(NC2CCc3cccc(OC)c3C2)cc1 (stereo not given) | > 64 µM | > 64 µM | > 64 µM | > 64 µM | 16 µM (≈ 4.53 µg/mL) | > 64 µM | 32 µM (≈ 9.07 µg/mL)
COc1ccc(NC2CCc3ccc(O)cc3C2)cc1 (stereo not given) | > 64 µM | > 64 µM | > 64 µM | > 64 µM | 32 µM (≈ 8.62 µg/mL) | 64 µM (≈ 17.2 µg/mL) | 0.5 µM (≈ 0.135 µg/mL)
CCCCCCCCNC1CCc2c(O)cccc2C1 (stereo not given) | 8 µM (≈ 2.2 µg/mL) | 32 µM (≈ 8.81 µg/mL) | > 64 µM | 8 µM (≈ 2.2 µg/mL) | 8 µM (≈ 2.2 µg/mL) | 64 µM (≈ 17.6 µg/mL) | 4 µM (≈ 1.1 µg/mL)
CCCCCCCCCNC1CCc2ccc(OC)cc2C1 (stereo not given) | 2 µM (≈ 0.607 µg/mL) | 4 µM (≈ 1.21 µg/mL) | 16 µM (≈ 4.86 µg/mL) | 0.25 µM (≈ 0.0759 µg/mL) | 4 µM (≈ 1.21 µg/mL) | 4 µM (≈ 1.21 µg/mL) | 0.0625 µM (≈ 0.019 µg/mL)
CCCCCCCCCNC1CCc2cccc(OC)c2C1 (stereo not given) | 2 µM (≈ 0.607 µg/mL) | 4 µM (≈ 1.21 µg/mL) | 16 µM (≈ 4.86 µg/mL) | 0.5 µM (≈ 0.152 µg/mL) | 64 µM (≈ 19.4 µg/mL) | 1 µM (≈ 0.303 µg/mL) | 2 µM (≈ 0.607 µg/mL)
CCCCCCCCCNC1CCc2c(O)cccc2C1 (stereo not given) | 4 µM (≈ 1.16 µg/mL) | 8 µM (≈ 2.32 µg/mL) | 64 µM (≈ 18.5 µg/mL) | 1 µM (≈ 0.289 µg/mL) | 8 µM (≈ 2.32 µg/mL) | 32 µM (≈ 9.26 µg/mL) | 4 µM (≈ 1.16 µg/mL)
COc1ccc2c(c1)CCC(Nc1ccc(Cl)cc1)C2 (stereo not given) | > 64 µM | > 64 µM | > 64 µM | > 64 µM | 16 µM (≈ 4.6 µg/mL) | > 64 µM | 1 µM (≈ 0.288 µg/mL)
COc1cccc2c1CC(Nc1ccc(Cl)cc1)CC2 (stereo not given) | > 64 µM | > 64 µM | > 64 µM | > 64 µM | 32 µM (≈ 9.21 µg/mL) | > 64 µM | > 64 µM
CCCCCCCCNC1CCc2ccc(OC)cc2C1 (stereo not given) | 4 µM (≈ 1.16 µg/mL) | 16 µM (≈ 4.63 µg/mL) | 64 µM (≈ 18.5 µg/mL) | 1 µM (≈ 0.289 µg/mL) | 8 µM (≈ 2.32 µg/mL) | 32 µM (≈ 9.26 µg/mL) | 4 µM (≈ 1.16 µg/mL)
Oc1ccc2c(c1)CCC(Nc1ccc(Cl)cc1)C2 (stereo not given) | 32 µM (≈ 8.76 µg/mL) | 16 µM (≈ 4.38 µg/mL) | 64 µM (≈ 17.5 µg/mL) | > 64 µM | 4 µM (≈ 1.1 µg/mL) | 32 µM (≈ 8.76 µg/mL) | 0.25 µM (≈ 0.0684 µg/mL)
COc1ccc(NC2CCc3cccc(O)c3C2)cc1 (stereo not given) | > 64 µM | > 64 µM | > 64 µM | > 64 µM | 16 µM (≈ 4.31 µg/mL) | > 64 µM | 2 µM (≈ 0.539 µg/mL)
COc1ccc2c(c1)CC(NCc1ccccc1)CC2 (stereo not given) | > 64 µM | > 64 µM | > 64 µM | 64 µM (≈ 17.1 µg/mL) | > 64 µM | > 64 µM | 4 µM (≈ 1.07 µg/mL)
Oc1ccc2c(c1)CC(NCc1ccccc1)CC2 (stereo not given) | > 64 µM | > 64 µM | > 64 µM | 64 µM (≈ 16.2 µg/mL) | > 64 µM | > 64 µM | 16 µM (≈ 4.05 µg/mL)
COc1ccc(NC2CCc3cc(OC)ccc3C2)cc1 (stereo not given) | > 64 µM | > 64 µM | > 64 µM | > 64 µM | 8 µM (≈ 2.27 µg/mL) | > 64 µM | 8 µM (≈ 2.27 µg/mL)
COc1ccc(NC2CCc3c(O)cccc3C2)cc1 (stereo not given) | > 64 µM | > 64 µM | > 64 µM | > 64 µM | 16 µM (≈ 4.31 µg/mL) | 32 µM (≈ 8.62 µg/mL) | 0.25 µM (≈ 0.0673 µg/mL)
COc1ccc(NC2CCc3cc(O)ccc3C2)cc1 (stereo not given) | > 64 µM | 64 µM (≈ 17.2 µg/mL) | > 64 µM | > 64 µM | 16 µM (≈ 4.31 µg/mL) | 64 µM (≈ 17.2 µg/mL) | 0.5 µM (≈ 0.135 µg/mL)
COc1ccc2c(c1)CC(Nc1ccc(Cl)cc1)CC2 (stereo not given) | > 64 µM | > 64 µM | > 64 µM | > 64 µM | 16 µM (≈ 4.6 µg/mL) | > 64 µM | 16 µM (≈ 4.6 µg/mL)
COc1ccc(NC2CCc3ccc(OC)cc3C2)cc1 (stereo not given) | 64 µM (≈ 18.1 µg/mL) | > 64 µM | > 64 µM | > 64 µM | 16 µM (≈ 4.53 µg/mL) | > 64 µM | 0.5 µM (≈ 0.142 µg/mL)
CCCCCCCCNC1CCc2ccc(O)cc2C1 (stereo not given) | 8 µM (≈ 2.2 µg/mL) | 16 µM (≈ 4.41 µg/mL) | > 64 µM | 4 µM (≈ 1.1 µg/mL) | 4 µM (≈ 1.1 µg/mL) | 32 µM (≈ 8.81 µg/mL) | 8 µM (≈ 2.2 µg/mL)
COc1ccc(NC2CCc3c(cccc3OC)C2)cc1 (stereo not given) | > 64 µM | > 64 µM | > 64 µM | > 64 µM | 8 µM (≈ 2.27 µg/mL) | > 64 µM | 2 µM (≈ 0.567 µg/mL)
COc1cccc2c1CCC(Nc1ccc(Cl)cc1)C2 (stereo not given) | > 64 µM | > 64 µM | > 64 µM | > 64 µM | 16 µM (≈ 4.6 µg/mL) | > 64 µM | 2 µM (≈ 0.576 µg/mL)
Oc1cccc2c1CCC(Nc1ccc(Cl)cc1)C2 (stereo not given) | 16 µM (≈ 4.38 µg/mL) | 8 µM (≈ 2.19 µg/mL) | 64 µM (≈ 17.5 µg/mL) | 2 µM (≈ 0.548 µg/mL) | 0.5 µM (≈ 0.137 µg/mL) | 8 µM (≈ 2.19 µg/mL) | 2 µM (≈ 0.548 µg/mL)
